# pIC50: −log10 of the molar value.
# Assays:
# [1] = test system: CX-1; assay: In vitro inhibition of growth of human carcinoma CX-1 cell line (clonogenic assay).; format: functional, cell-based
# [2] = test system: KB; assay: In vitro inhibition of growth of KB cells (cytotoxic assay).; format: functional, cell-based, Homo sapiens
# [3] = test system: Mus musculus; assay: In vivo ratio of median survival time of drug-treated to control, untreated tumor-bearing mice at a dose of 2 mg/kg for 5 days; format: functional
# [4] = test system: Mus musculus; assay: In vivo ratio of median survival time of drug-treated to control, untreated tumor-bearing mice at a dose of 4 mg/kg for 5 days; format: functional
# In short: (§1)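 Male Swiss nu/nu mice, about 5 weeks old, acclimated 1 week. LOX melanoma was first grown sc in nude mice, then made into a single-cell suspension with RBCs lysed by ammonium chloride. Each mouse got 2×10^6 LOX cells ip in PBS. From the next day, compound was given ip in 45% hydroxypropyl β-cyclodextrin in water. T/C is median survival of treated over untreated controls, as a percentage. Five mice per group.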
# [5] = The solubility in water was determined; format: ADME
# [6] = test system: Mus musculus; assay: In vivo ratio of median survival time of drug-treated to control, untreated tumor-bearing mice at a dose of 5 mg/kg for 4 day; format: functional
# [7] = test system: Mus musculus; assay: Tumor inhibition (TI) ratio at a dose of 3 mg/kg for 4 day; format: functional
# In short: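 BDF1 mice (male, inbred, 5-week-old, ~1 week acclimation) implanted sc with 5 × 10^5 CA755 cells; compound given iv in 0.9% saline (0.2 mL/20 g body weight), 3 mg/kg/day × 4. Tumors weighed at day 11; inhibition (%) = (A − B)/A × 100, A and B being mean control and treated tumor weights. Five mice per group; Bartlett's, Dunnett's, Scheffé's tests.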
# [8] = Lethal dose when administered intraperitoneally; format: toxicity; conditions: mouse, ip
# [9] = Lethal dose when administered intravenously; format: toxicity; conditions: mouse, iv
# [10] = The solubility in 0.9% saline was determined; format: ADME
# [11] = test system: CV-1; assay: Compound was tested in vitro for inhibition of growth of cytotoxic CV-1 cell line; format: functional, cell-based, Homo sapiens; conditions: Chlorocebus aethiops
# [12] = test system: Mus musculus; assay: In vivo ratio of median survival time of drug-treated to control, untreated tumor-bearing mice at a dose of 5 mg/kg for 5 days; format: functional
# [13] = test system: Mus musculus; assay: In vivo ratio of median survival time of drug-treated to control, untreated tumor-bearing mice at a dose of 5 mg/kg for 3 days; format: functional
# [14] = test system: Mus musculus; assay: In vivo ratio of median survival time of drug-treated to control, untreated tumor-bearing mice at a dose of 10 mg/kg for 5 days; format: functional
# [15] = test system: Mus musculus; assay: In vivo ratio of median survival time of drug-treated to control, untreated tumor-bearing mice at a dose of 10 mg/kg for 1 day; format: functional
# [16] = test system: Mus musculus; assay: In vivo ratio of median survival time of drug-treated to control, untreated tumor-bearing mice at a dose of 7 mg/kg for 5 days; format: functional; in short: as §1
# [17] = test system: Mus musculus; assay: In vivo ratio of median survival time of drug-treated to control, untreated tumor-bearing mice at a dose of 4 mg/kg for 7 days; format: functional
# [18] = test system: Mus musculus; assay: Tumor inhibition (TI) ratio at a dose of 1 mg/kg for 4 day; format: functional
# [19] = test system: CV-1; assay: The IC50 value for 50%inhibition of cells on clonogenic CV-1 […] cytotoxic cell lines.; format: functional, cell-based; conditions: Chlorocebus aethiops
# In short: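 CV-1 cytotoxicity assay: cells seeded at 4×10^4 per 20 mm plate at 37 °C in 5% CO2. Next day, cells were exposed to varying compound concentrations for 1 week, stained with crystal violet, and viable cells counted.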
compound,measurement,setting,value
CC(=O)[O-].CCn1c(=O)/c(=C2\Sc3ccc4ccccc4c3N2C)s/c1=C\c1oc2c3ccccc3ccc2[n+]1CC,pIC50,"[1]; Homo sapiens, CX-1",6.17
same,pIC50,"[2]; Homo sapiens, KB",7.10
same,T/C,[3],120%
CCCC[n+]1c(/C=c2\s/c(=C\C=C3/SCCN3CC)c(=O)n2CC)sc2c3ccccc3ccc21,pIC50,"[1]; Homo sapiens, CX-1",7.52
same,pIC50,"[2]; Homo sapiens, KB",6.34
CCN1CCS/C1=C\C=c1/s/c(=C\c2sc3c4ccccc4ccc3[n+]2CC)n(CC)c1=O,pIC50,"[1]; Homo sapiens, CX-1",7.70
same,pIC50,"[2]; Homo sapiens, KB",6.49
CC(=O)[O-].CCn1c(=O)/c(=C2\SCCN2C)s/c1=C\c1sc2ccc3ccccc3c2[n+]1CC,pIC50,"[1]; Homo sapiens, CX-1",6.80
same,pIC50,"[2]; Homo sapiens, KB",6.60
same,T/C,[4],106%
CCn1c(=O)/c(=C2\Sc3ccccc3N2C)s/c1=C\c1cccc[n+]1CC.[Cl-],solubility,[5],> 5 mg/mL
same,pIC50,[2]; kb,6.09
same,T/C,[6],>344%
same,TI,[7],75.5%
same,LD50,[8],50 mg/kg
same,LD50,[9],20 mg/kg
same,solubility,[10],> 5 mg/mL
CC(=O)[O-].CCn1c(=O)/c(=C2\Sc3ccccc3N2C)s/c1=C\c1oc2ccccc2[n+]1CC,pIC50,[11],4.83
same,pIC50,"[1]; Homo sapiens, CX-1",6.74
same,pIC50,"[2]; Homo sapiens, KB",5.95
same,T/C,[12],140%
same,LD50,[8],10 mg/kg
same,LD50,[9],> 10 mg/kg
CCN1C=CC=C/C1=C\C=c1/s/c(=C\c2sc3ccc4ccccc4c3[n+]2CC)n(CC)c1=O.[Cl-],pIC50,"[1]; Homo sapiens, CX-1",7.10
same,pIC50,"[2]; Homo sapiens, KB",6.11
same,T/C,[4],122%
CCn1c(=O)/c(=C/C=C2/N(C)c3ccccc3C2(C)C)s/c1=C\c1oc2c3ccccc3ccc2[n+]1CC.Cc1ccc(S(=O)(=O)[O-])cc1,pIC50,"[1]; Homo sapiens, CX-1",8.00
same,pIC50,"[2]; Homo sapiens, KB",6.57
same,T/C,[13],94%
CC(=O)[O-].CCN1/C(=C/C=c2\s/c(=C\C3=[N+](CC)CCS3)n(CC)c2=O)C=Cc2ccccc21,pIC50,"[1]; Homo sapiens, CX-1",6.80
same,pIC50,"[2]; Homo sapiens, KB",6.04
same,T/C,[14],143%
CC(=O)[O-].CCN1C(C)=CS/C1=C\C=c1/s/c(=C\c2sc3ccccc3[n+]2CC)n(CC)c1=O,pIC50,"[1]; Homo sapiens, CX-1",7.22
same,pIC50,"[2]; Homo sapiens, KB",6.60
same,T/C,[15],138%
CCn1c(=O)/c(=C2\Sc3ccc4ccccc4c3N2C)s/c1=C\c1sc2c3ccccc3ccc2[n+]1CC.[Cl-],pIC50,"[1]; Homo sapiens, CX-1",7.30
same,pIC50,"[2]; Homo sapiens, KB",6.47
same,T/C,[16],112%
CCn1c(=O)/c(=C2\Oc3ccccc3N2C)s/c1=C\c1cccc[n+]1CC,pIC50,"[1]; Homo sapiens, CX-1",< 5.62
same,pIC50,"[2]; Homo sapiens, KB",5.43
CCN1CCS/C1=C\C=c1/s/c(=C\c2sc3c4ccccc4ccc3[n+]2C)n(CC)c1=O,pIC50,"[1]; Homo sapiens, CX-1",7.52
same,pIC50,"[2]; Homo sapiens, KB",6.31
CC(=O)[O-].CCn1c(=O)/c(=C2\Sc3ccccc3N2C)s/c1=C\c1sc2ccccc2[n+]1CC,pIC50,[11],5.85
same,pIC50,"[1]; Homo sapiens, CX-1",7.22
same,pIC50,"[2]; Homo sapiens, KB",7.22
same,T/C,[17],163%
same,TI,[18],59.4%
same,LD50,[8],30 mg/kg
same,LD50,[9],5 mg/kg
CC(=O)[O-].CCn1c(=O)/c(=C2\Sc3ccccc3N2C)s/c1=C\c1scc(C)[n+]1CC,pIC50,[11],4.63
same,pIC50,"[1]; Homo sapiens, CX-1",6.96
same,pIC50,"[2]; Homo sapiens, KB",6.02
same,T/C,[4],>173%
same,LD50,[8],30 mg/kg
same,LD50,[9],20 mg/kg
CC(=O)[O-].CCn1c(=O)/c(=C2\Sc3ccccc3N2C)s/c1=C\C1CCC[n+]2c1sc1ccccc12 (stereo unspecified),pIC50,[11],5.54
same,pIC50,"[1]; Homo sapiens, CX-1",6.64
same,pIC50,"[2]; Homo sapiens, KB",6.64
same,T/C,[4],>208%
same,LD50,[8],30 mg/kg
same,LD50,[9],3 mg/kg
CC(=O)[O-].CCn1c(=O)/c(=C2\Sc3ccccc3N2C)s/c1=C\c1ccc2ccccc2[n+]1CC,pIC50,[11],5.06
same,pIC50,"[1]; Homo sapiens, CX-1",6.55
same,pIC50,"[2]; Homo sapiens, KB",6.55
same,T/C,[3],124%
same,LD50,[8],30 mg/kg
same,LD50,[9],10 mg/kg
CCn1c(=O)/c(=C2\C=CC=CN2C)s/c1=C\c1sc2ccccc2[n+]1CC,pIC50,"[1]; Homo sapiens, CX-1",5.75
same,pIC50,"[2]; Homo sapiens, KB",5.66
CC(=O)[O-].CCn1c(=O)/c(=C2\Sc3ccccc3N2C)s/c1=C\c1cccc[n+]1CC,solubility,[5],> 5 mg/mL
same,pIC50,[19],4.20
same,pIC50,[1]; cx-1,5.96
same,pIC50,[2]; kb,6.07
same,T/C,[12],>310%
same,TI,[7],76.5%
same,LD50,[8],50 mg/kg
same,LD50,[9],20 mg/kg
same,solubility,[10],> 5 mg/mL
CC(=O)[O-].CCn1c(=O)/c(=C2\Sc3ccccc3N2C)s/c1=C\C1=[N+](CC)CCS1,pIC50,[11],4.88
same,pIC50,"[1]; Homo sapiens, CX-1",5.98
same,pIC50,"[2]; Homo sapiens, KB",5.21
same,T/C,[3],133%
same,LD50,[8],40 mg/kg
same,LD50,[9],15 mg/kg
CCN1CCS/C1=C\C=c1/s/c(=C\c2sc3c4ccccc4ccc3[n+]2CCO)n(CC)c1=O,pIC50,"[1]; Homo sapiens, CX-1",6.41
CCN1CCS/C1=C\C=c1/s/c(=C\c2sc3c4ccccc4ccc3[n+]2CCC(=O)O)n(CC)c1=O,pIC50,"[1]; Homo sapiens, CX-1",< 5.82
same,pIC50,"[2]; Homo sapiens, KB",< 4.82
CCn1c(=O)/c(=C/C=C2\Sc3ccc4ccccc4c3N2C)s/c1=C\c1scc(C)[n+]1CC,pIC50,"[1]; Homo sapiens, CX-1",< 5.74
same,pIC50,"[2]; Homo sapiens, KB",5.70
CCN1/C(=C/C=c2\s/c(=C\c3sc4ccc5ccccc5c4[n+]3CC)n(CC)c2=O)Sc2ccc3ccccc3c21.Cc1ccc(S(=O)(=O)[O-])cc1,pIC50,"[1]; Homo sapiens, CX-1",7.40
same,pIC50,"[2]; Homo sapiens, KB",6.68
same,T/C,[14],126%
CCn1c(=O)/c(=C2\Sc3ccccc3N2C)s/c1=C\c1cccc[n+]1CC.[I-],solubility,[5],0.2 mg/mL
same,pIC50,[1]; cx-1,6.10
same,pIC50,[2]; kb,4.33
same,solubility,[10],< 0.1 mg/mL

# Source: ChEMBL document CHEMBL1131199, “Structure-activity of novel rhodacyanine dyes as antitumor agents” (J Med Chem, 1998)
